# Source: PubChem
# Most compounds without a hit are left out; they make up all but 2.3% or so of the library.
# TRPC6 activator = activates the mouse TRPC6 cation channel; HEK293-TRPC6 membrane potential dye fluorescence; active compounds read high; B-score at 10 µM; hit rate 0.13% among 310,000; AID 2550;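 active means B-score of the integrated fluorescence ratio above library mean plus 3 SD, and starting fluorescence ratio within library mean plus 5 SD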;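 further: higher score means more depolarization so channel activation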
# TRPC4 agonist = TRPC4 (mouse) channel activation | hit rate 0.49% among 310,000 | AID 2237 | HEK293 TRPC4beta/mu-opioid, Fluo4 calcium fluorescence; active compounds read high | Q9QUQ5 | B-score at 10 µM;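 active means B-score above 5 SD of library B-scores, and initial fluorescence ratio not above library mean plus 5 SD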;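 further: positive B-score marks a calcium rise read as TRPC4 activation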
# Target sequence (Q9QUQ5 whole entry, looked up): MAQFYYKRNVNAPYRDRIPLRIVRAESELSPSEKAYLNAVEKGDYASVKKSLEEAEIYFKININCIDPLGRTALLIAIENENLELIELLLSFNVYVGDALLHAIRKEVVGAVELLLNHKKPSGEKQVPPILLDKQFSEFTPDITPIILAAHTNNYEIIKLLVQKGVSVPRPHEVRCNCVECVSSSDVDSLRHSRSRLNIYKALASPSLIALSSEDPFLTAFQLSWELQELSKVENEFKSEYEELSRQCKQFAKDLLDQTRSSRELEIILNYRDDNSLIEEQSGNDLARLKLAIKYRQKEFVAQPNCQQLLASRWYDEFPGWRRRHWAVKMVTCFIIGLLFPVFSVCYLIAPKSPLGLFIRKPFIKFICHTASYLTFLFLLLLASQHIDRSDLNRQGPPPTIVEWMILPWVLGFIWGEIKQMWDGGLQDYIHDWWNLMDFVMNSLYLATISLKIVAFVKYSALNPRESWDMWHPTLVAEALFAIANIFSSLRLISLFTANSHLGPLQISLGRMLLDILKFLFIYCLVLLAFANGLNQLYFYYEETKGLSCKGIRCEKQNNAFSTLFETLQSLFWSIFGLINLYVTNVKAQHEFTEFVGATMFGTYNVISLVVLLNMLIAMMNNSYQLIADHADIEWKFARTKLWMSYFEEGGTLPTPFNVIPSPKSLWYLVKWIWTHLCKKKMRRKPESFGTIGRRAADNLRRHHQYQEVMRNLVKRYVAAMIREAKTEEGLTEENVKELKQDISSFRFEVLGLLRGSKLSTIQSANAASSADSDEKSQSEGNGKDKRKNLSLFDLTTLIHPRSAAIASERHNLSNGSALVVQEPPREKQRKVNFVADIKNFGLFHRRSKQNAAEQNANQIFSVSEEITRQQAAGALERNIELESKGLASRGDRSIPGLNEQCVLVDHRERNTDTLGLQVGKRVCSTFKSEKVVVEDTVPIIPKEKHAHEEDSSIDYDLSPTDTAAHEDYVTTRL
#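 Test system: HEK293 cells stably co-expressing mouse TRPC4beta and mu-opioid receptor | Schedule: Fluo4 dye loading 45 min at room temperature, 110 s recording | Measured by: Kinetic Fluo4 calcium fluorescence, 5 s baseline at 1 Hz | Evaluation: B score of integrated ratio | Controls: Buffer (low) and maximal DAMGO (high)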
# TRPC6 inh = blocks the mouse TRPC6 cation channel; Q61143; HEK293-TRPC6, membrane potential dye, ACh-evoked depolarization; active compounds read low; B-score at 10 µM; hit rate 1.1% among 310,000; AID 2553;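 active means B-score under library mean minus 3 SD, initial fluorescence not abnormally high, positive integrated signal ratio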;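 further: B-score derived from integrated fluorescence ratio over the kinetic read; more negative B-score means stronger inhibition of depolarization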
# TRPC4 block = blocks the mouse TRPC4 cation channel. B-score at 10 µM. HEK293 TRPC4beta/mu-opioid, DAMGO-evoked Fluo4 calcium flux; active compounds read low. AID 2247. Q9QUQ5. hit rate 0.39% among 300,000;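 active means B-score over 3 SD under the library average, no early fluorescence shift, positive overall ratio signal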
#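 material = TRPC4beta/mu-opioid receptor HEK293 cell line | probe or stimulus = sequential submaximal and maximal DAMGO stimulation | compound dosing = one concentration per compound | measured by = Fluo4 Ca2+ flux fluorescence | evaluation = integrated fluorescence ratio relative to baseline, converted to per-well B score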
# TRPC4 potent = allosteric potentiators of mouse TRPC4 channel | Q9QUQ5 | HEK293 TRPC4beta/mu-opioid, DAMGO EC20, Fluo-4 Ca2+ flux; active compounds read high | B-score at 10 µM | hit rate 0.42% among 310,000 | AID 2227;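 active means B-score of calcium response area above 5 SD of library B-scores, with initial fluorescence ratio within 5 SD of library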;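 further: B-score of integrated fluorescence ratio over time as area under calcium response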
# An asterisk follows results filed as active; i = inactive; . = not tested or not shown.
SMILES,TRPC6 activator,TRPC4 agonist,TRPC6 inh,TRPC4 block,TRPC4 potent
CCOC(=O)C1=C(C)NC(C)=C(C(=O)OCC)C1C(=O)OCC(=O)NCCc1ccc(S(N)(=O)=O)cc1,i,i,i,i,i
CCOC(=O)c1cc(C)n(S(=O)(=O)c2ccc(C)cc2)c1C,i,i,i,i,i
COC(=O)c1ccc(/C=N/N2CCN(Cc3ccc(C)cc3C)CC2)cc1,i,i,i,i,16*
CCN(CC)CCSc1nc(O)c(C(C)C)c(=O)[nH]1,i,80*,i,i,12*
CCOC(=O)C1(Cc2ccccc2Cl)CCN(C(=O)CCn2ccnc2C)CC1,i,i,i,i,i
CC(c1ccccc1C(O)(c1ccccc1)c1ccccc1)N(C)C (configuration not stated),i,103*,i,i,i
O=C(c1ccc(COc2ccccc2Br)cc1)N1CCCCCC1,i,i,i,i,12*
Cc1cc(C(C)(C)C)cc(S(=O)(=O)Nc2cccc(C(=O)O)c2)c1C,i,i,i,i,16*
Nc1c2c(nc3ccccc13)CCCC2,i,i,-5.3*,i,i
O=C(C1=C[C@H](c2ccc(C(F)(F)F)cc2)C[C@H](OCCCCO)O1)N1CCN(Cc2ccccc2)CC1,i,186*,i,i,i
Cc1nnc(NC(=O)Cn2cnc3c2c(=O)n(C)c(=O)n3C)s1,i,i,i,i,i
CN(CCc1nc2ccc(Cl)cc2[nH]1)Cc1nc(CC2CC2)no1,i,105*,i,i,i
COc1cccc(C(=O)OC2CCCN(C)C2)c1 (configuration not stated),i,129*,i,i,i
COc1ccc(C(=O)NCC(=O)N2CCN(C(=O)c3ccco3)CC2)cc1,i,i,i,i,i
O=C1CSC(=S)N1/N=C/c1cc(Br)c(O)c(Br)c1,i,i,i,i,i
CNCC(=O)Nc1ccc(Cl)c(C(F)(F)F)c1,i,i,i,i,28*
CC(C)C(C)NC(=O)CN1C(=O)NC2(CCCc3ccccc32)C1=O (configuration not stated),i,i,i,i,i
FC(F)(F)c1ccc(NC(=S)NCc2ccccc2)cc1,i,i,i,i,i
CN1CCN(c2ccc(NC(=O)c3ccc(-c4ccc(Cl)cc4)o3)cc2)CC1,i,i,i,i,i
O=C1NCN(c2ccccc2)C12CCN(CCCC(c1ccc(F)cc1)c1ccc(F)cc1)CC2,i,116*,i,i,i
CCCn1c(NC(=O)c2cccc(S(=O)(=O)N3CCCC3)c2)nc2ccccc21,i,i,i,-6*,43*
Cc1ccc(S(=O)(=O)Nc2cccc(C(=O)NCc3ccc(S(N)(=O)=O)cc3)c2)cc1,i,i,i,i,i
CCn1c(=N)n(CC(O)c2ccccc2)c2ccccc21 (configuration not stated),i,i,i,i,i
Cc1ccc(OC(C)C(=O)Nc2ccccc2C(=O)N2CCN(C)CC2)cc1 (configuration not stated),i,i,i,i,i
O=S(=O)(c1ccc(Cl)cc1)N1CCN(C2CCN(Cc3ccccc3)CC2)CC1,i,i,i,i,i
SMILES,TRPC6 activator,TRPC4 agonist,TRPC6 inh,TRPC4 block,TRPC4 potent
Nc1ncc([N+](=O)[O-])c(N2CCCCCC2)n1,i,i,i,i,i
C/C=C(/C)C(=O)O[C@@H]1c2cc(OC)c(OC)c(OC)c2-c2c(cc3c(c2OC)OCO3)C[C@H](C)[C@]1(C)O,i,i,i,.,16*
NC(=O)c1ccccc1NC(=O)CCn1c(=S)oc2ccccc21,i,i,i,i,i
Cc1cc(C)nc(/N=C(\N)Nc2ccc(OCc3ccccc3)cc2)n1,i,61*,i,i,i
OCC1(CC2CCCCO2)CCN(Cc2ccccc2-c2ccco2)CC1 (configuration not stated),i,75*,i,i,i
CCCN=C(Nc1ccc(Cl)cc1)c1cccnc1,i,i,i,i,i
COc1ccc(C(CCNCc2ccc(N(C)C)cc2)c2ccccc2OC)cc1 (configuration not stated),i,63*,i,i,i
N#Cc1ccc(OCC(O)CN2CCC(C(O)(c3ccccc3)c3ccccc3)CC2)cc1 (configuration not stated),i,i,i,i,i
CC(Oc1ccc(Cl)cc1)C(=O)NCC1CCCO1 (configuration not stated),i,i,i,i,i
COc1ccc2sc(N(CCCN(C)C)C(=O)c3ccc(S(=O)(=O)N4CCCc5ccccc54)cc3)nc2c1,i,i,i,i,18*
CC(NC(=O)c1ccc2c(c1)OCO2)C1CCCO1 (configuration not stated),i,i,i,i,i
COc1ccc(N2CCN(c3cc(C)c4ccc(C)cc4n3)CC2)cc1,i,i,i,i,12*
Cc1c(CCOC(=O)C23CC4CC(CC(C)(C4)C2)C3)sc[n+]1Cc1ccccc1,i,i,i,i,i
CCC(=O)N1CCCc2cc(S(=O)(=O)CCC(=O)Nc3ccccc3C)ccc21,i,i,i,i,i
COc1ccc(NC(=S)NCC(c2ccco2)N2CCCC2)cc1 (configuration not stated),i,i,i,i,i
COC(=O)CCCNC(=O)c1ccc(OC2CCN(CCc3ccccc3)CC2)cc1,i,79*,i,i,i
CCN1CCN(c2ccc(S(=O)(=O)N3CCOCC3)cc2NC(=O)c2ccccc2SC)CC1,i,175*,i,i,i
CC(C)(CO)NC(=O)c1ccc2c(c1)C(=O)c1ccccc1-2,i,i,i,i,11*
Cc1ccc(NC(=O)[C@H](C)NC(=O)C2CCN(C(=O)[C@@H](NC(=O)OC(C)(C)C)C(C)C)CC2)cc1,i,i,i,i,i
CCOc1ccccc1N(CC)C(=O)c1nn(C)c2c1CSc1ccccc1-2,i,i,i,-6*,i
CN(C)CCCNS(=O)(=O)c1ccc(Cl)s1,i,i,i,i,i
CC(C)N(C(=O)CSc1nnc(-c2cc3ccccc3cc2O)n1Cc1ccco1)C(C)C,i,i,i,i,i
